In brackets after ≈: the same amount, converted by molar mass. Activity calls are given as the source filed them. The rule behind the calls is not given here.
Tests used:
[1] = system: Mycobacterium tuberculosis; assay: Antitubercular activity against Mycobacterium tuberculosis H37Rv ATCC 27294/XDR-TB incubated for 28 days by agar dilution method; type: functional; conditions: 672 h
Method in brief: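 Agar dilution: two-fold dilutions in Middlebrook 7H11 agar with OADC. Inoculum from fresh 7H11/OADC slants adjusted to 1 mg/mL wet weight in 0.05% Tween 80 saline, diluted 10^-2 (~10⁷ cfu/mL); 5 µL spotted per tube. Incubated 37 °C; MIC, lowest concentration fully inhibiting growth, read after 28 days, in triplicate.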

Escherichia coli [2] = assay: Antibacterial activity against Escherichia coli at 1 mg/ml incubated for 18 hrs by well plate technique; type: functional; conditions: for zone of inhibition at 1000 µg/mL: read-out: DIZ
Method in brief: (§1)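 Bacteria kept on nutrient agar at 37 °C, grown statically in nutrient broth (start ~10-100 cfu/mL) at 37 °C for 18-24 h. Suspensions diluted in saline and spread on nutrient agar, then wells cut with a cork borer. Compound in DMSO at 1 or 0.5 mg/mL added to wells, 37 °C, 18 h. Inhibition zone diameter measured minus DMSO value; triplicate; streptomycin standard.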

Escherichia coli [3] = assay: Antibacterial activity against Escherichia coli at 0.5 mg/ml incubated for 18 hrs by well plate technique; type: functional; conditions: for zone of inhibition at 500 µg/mL: read-out: DIZ; method in brief: as §1
Staphylococcus aureus [4] = assay: Antibacterial activity against Staphylococcus aureus at 1 mg/ml incubated for 18 hrs by well plate technique; type: functional; conditions: for zone of inhibition at 1000 µg/mL: read-out: DIZ; method in brief: as §1
Staphylococcus aureus [5] = assay: Antibacterial activity against Staphylococcus aureus at 0.5 mg/ml incubated for 18 hrs by well plate technique; type: functional; conditions: for zone of inhibition at 500 µg/mL: read-out: DIZ; method in brief: as §1
Pseudomonas aeruginosa [6] = assay: Antibacterial activity against Pseudomonas aeruginosa at 1 mg/ml incubated for 18 hrs by well plate technique; type: functional; conditions: for zone of inhibition at 1000 µg/mL: read-out: DIZ; method in brief: as §1
Pseudomonas aeruginosa [7] = assay: Antibacterial activity against Pseudomonas aeruginosa at 0.5 mg/ml incubated for 18 hrs by well plate technique; type: functional; conditions: for zone of inhibition at 500 µg/mL: read-out: DIZ; method in brief: as §1
Salmonella typhi [8] = assay: Antibacterial activity against Salmonella typhi at 1 mg/ml incubated for 18 hrs by well plate technique; type: functional, Salmonella enterica subsp. enterica serovar Typhi; conditions: for zone of inhibition at 1000 µg/mL: Salmonella enterica, read-out: DIZ; for diameter of the inhibition zone (DIZ): Salmonella enterica subsp. enterica serovar Typhi
Method in brief: (§2)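 Well diffusion on nutrient agar; strains kept on nutrient agar at 37 °C, grown statically in nutrient broth 18-24 h at 37 °C, diluted in saline, 0.1 ml spread per plate. Compounds in DMSO at 1 and 0.5 mg/mL added to cork-bored wells; 18 h at 37 °C. Inhibition zone diameter measured, DMSO value subtracted; triplicate; streptomycin reference.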

Salmonella typhi [9] = assay: Antibacterial activity against Salmonella typhi at 0.5 mg/ml incubated for 18 hrs by well plate technique; type: functional, Salmonella enterica subsp. enterica serovar Typhi; conditions: for zone of inhibition at 500 µg/mL: Salmonella enterica, read-out: DIZ; for diameter of the inhibition zone (DIZ): Salmonella enterica subsp. enterica serovar Typhi; method in brief: as §2
Aspergillus flavus [10] = assay: Antifungal activity against Aspergillus flavus at 1 mg/ml incubated for 3 days; type: functional; conditions: for zone of inhibition at 1000 µg/mL: 72 h, read-out: IZ
Method in brief: (§3)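 Well plate method on potato dextrose agar. Fungal stock suspended in distilled water with Tween 80 and swabbed over plates. Samples in DMSO at 1 and 0.5 mg/mL added to wells, incubated 25 °C for 3 days, then scored for inhibition zones; fluconazole standard.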

Aspergillus flavus [11] = assay: Antifungal activity against Aspergillus flavus at 0.5 mg/ml incubated for 3 days; type: functional; conditions: for zone of inhibition at 500 µg/mL: 72 h, read-out: IZ; method in brief: as §3
[12] = system: Chrysosporium keratinophilum; assay: Antifungal activity against Chrysosporium keratinophilum at 1 mg/ml incubated for 3 days; type: functional; conditions: for zone of inhibition at 1000 µg/mL: 72 h, read-out: IZ; method in brief: as §3
[13] = system: Chrysosporium keratinophilum; assay: Antifungal activity against Chrysosporium keratinophilum at 0.5 mg/ml incubated for 3 days; type: functional; conditions: for zone of inhibition at 500 µg/mL: 72 h, read-out: IZ; method in brief: as §3
Candida albicans [14] = assay: Antifungal activity against Candida albicans at 1 mg/ml incubated for 3 days; type: functional; conditions: for zone of inhibition at 1000 µg/mL: 72 h, read-out: IZ; method in brief: as §3
Candida albicans [15] = assay: Antifungal activity against Candida albicans at 0.5 mg/ml incubated for 3 days; type: functional; conditions: for zone of inhibition at 500 µg/mL: 72 h, read-out: IZ; method in brief: as §3
[16] = Antioxidant activity assessed as DPPH radical scavenging activity incubated for 10 mins by UV-visible spectrometry; type: physicochemical
Method in brief: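 DPPH free-radical scavenging; absorbance read at 517 nm against a methanol blank. % scavenging = (A control − A sample)/A control × 100.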

[17] = Cytotoxicity against African green monkey Vero cells assessed as growth inhibition at 62.5 ug/ml after 72 hrs by MTT assay; type: cell-based; conditions: chlorocebus sabaeus, read-out: GI
Method in brief: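 Vero cells grown in MEM + 10% FBS at 37 °C, 5% CO2. Seeded ~10,000 cells/well, 24 h to a partial monolayer. Compounds in DMSO diluted in MEM + 2% FBS (1 mg/ml stock, two-fold dilutions) for 72 h. MTT 3 h, formazan dissolved in propanol, A540. % inhibition = 100 − (mean OD test/mean OD control × 100).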

Structure (SMILES) | MIC [1] [µg/mL] | zone of inhibition at 1000 µg/mL (Escherichia coli [2]) [mm] | zone of inhibition at 500 µg/mL (Escherichia coli [3]) [mm] | zone of inhibition at 1000 µg/mL (Staphylococcus aureus [4]) [mm] | zone of inhibition at 500 µg/mL (Staphylococcus aureus [5]) [mm] | zone of inhibition at 1000 µg/mL (Pseudomonas aeruginosa [6]) [mm] | zone of inhibition at 500 µg/mL (Pseudomonas aeruginosa [7]) [mm] | zone of inhibition at 1000 µg/mL (Salmonella typhi [8]) [mm] | zone of inhibition at 500 µg/mL (Salmonella typhi [9]) [mm] | zone of inhibition at 1000 µg/mL (Aspergillus flavus [10]) [mm] | zone of inhibition at 500 µg/mL (Aspergillus flavus [11]) [mm] | zone of inhibition at 1000 µg/mL [12] [mm] | zone of inhibition at 1000 µg/mL (Candida albicans [14]) [mm] | zone of inhibition at 500 µg/mL (Candida albicans [15]) [mm] | inhibition (INH) [16] [%] | diameter of the inhibition zone (DIZ) (Escherichia coli [2]) | diameter of the inhibition zone (DIZ) (Escherichia coli [3]) | diameter of the inhibition zone (DIZ) (Staphylococcus aureus [4]) | diameter of the inhibition zone (DIZ) (Staphylococcus aureus [5]) | inhibition zone (IZ) [13] | also measured
Fc1ccc(-c2nc3sc(-c4ccc(Cl)cc4)nn3c2-c2nc3ccccc3[nH]2)cc1 | 3.12 (≈ 7.01 µM) | 5 | 3 | 7 | 3 | 8 | 5 | 3 | 1 | 4 | 2 | 4 | 3 | 1 | 21.7 | – | – | – | – | – | zone of inhibition at 500 µg/mL [13]: 3 mm; inhibition at 72 h, 62.5 ug/ml [17]: 10.7%
Cc1ccc(-c2nc3sc(-c4ccc(Cl)cc4)nn3c2-c2nc3cc([N+](=O)[O-])ccc3[nH]2)cc1 | 6.25 (≈ 12.8 µM) | – | – | – | – | – | – | – | – | – | – | – | – | – | 26.3 | inactive | inactive | inactive | inactive | inactive | diameter of the inhibition zone (DIZ) (Pseudomonas aeruginosa [6]): inactive; diameter of the inhibition zone (DIZ) (Pseudomonas aeruginosa [7]): inactive; diameter of the inhibition zone (DIZ) (Salmonella typhi [8]): inactive; diameter of the inhibition zone (DIZ) (Salmonella typhi [9]): inactive; inhibition zone (IZ) (Aspergillus flavus [10]): inactive; inhibition zone (IZ) (Aspergillus flavus [11]): inactive; inhibition zone (IZ) [12]: inactive; inhibition zone (IZ) (Candida albicans [14]): inactive; inhibition zone (IZ) (Candida albicans [15]): inactive; inhibition at 72 h, 62.5 ug/ml [17]: 8.85%
Cc1ccc(-c2nn3c(-c4nc5ccccc5[nH]4)c(-c4ccc(F)cc4)nc3s2)cc1 | 12.5 (≈ 29.4 µM) | 13 | 9 | 14 | 11 | 13 | 10 | 15 | 13 | 6 | 4 | 5 | 6 | 4 | 22.6 | – | – | – | – | – | zone of inhibition at 500 µg/mL [13]: 3 mm
COc1ccc(-c2nc3sc(-c4ccc(Cl)cc4)nn3c2-c2nc3ccccc3[nH]2)cc1 | 12.5 (≈ 27.3 µM) | 3 | 1 | 3 | 2 | 2 | 1 | 3 | 1 | – | – | – | – | – | 20.9 | – | – | – | – | inactive | inhibition zone (IZ) (Aspergillus flavus [10]): inactive; inhibition zone (IZ) (Aspergillus flavus [11]): inactive; inhibition zone (IZ) [12]: inactive; inhibition zone (IZ) (Candida albicans [14]): inactive; inhibition zone (IZ) (Candida albicans [15]): inactive
Cc1ccc(-c2nc3sc(C)nn3c2-c2nc3cc(Cl)ccc3[nH]2)cc1 | 50 (≈ 132 µM) | 8 | 5 | 10 | 7 | 9 | 6 | 8 | 7 | 3 | 1 | 2 | 4 | 1 | 30.6 | – | – | – | – | inactive | –
Cc1nn2c(-c3nc4cc(Cl)ccc4[nH]3)c(-c3ccc(F)cc3)nc2s1 | 25 (≈ 65.1 µM) | 11 | 8 | 9 | 6 | 13 | 10 | 10 | 7 | 7 | 5 | 8 | 9 | 7 | 39.5 | – | – | – | – | – | zone of inhibition at 500 µg/mL [13]: 6 mm
COc1ccc(-c2nc3sc(C)nn3c2-c2nc3cc([N+](=O)[O-])ccc3[nH]2)cc1 | 12.5 (≈ 30.8 µM) | – | – | – | – | – | – | – | – | 2 | 1 | 3 | 2 | 1 | 22.6 | inactive | inactive | inactive | inactive | – | diameter of the inhibition zone (DIZ) (Pseudomonas aeruginosa [6]): inactive; diameter of the inhibition zone (DIZ) (Pseudomonas aeruginosa [7]): inactive; diameter of the inhibition zone (DIZ) (Salmonella typhi [8]): inactive; diameter of the inhibition zone (DIZ) (Salmonella typhi [9]): inactive; zone of inhibition at 500 µg/mL [13]: 2 mm
COc1ccc(-c2nc3sc(-c4ccc(F)cc4)nn3c2-c2nc3ccccc3[nH]2)cc1 | 12.5 (≈ 28.3 µM) | – | – | – | – | – | – | – | – | – | – | – | – | – | 25.4 | inactive | inactive | inactive | inactive | inactive | diameter of the inhibition zone (DIZ) (Pseudomonas aeruginosa [6]): inactive; diameter of the inhibition zone (DIZ) (Pseudomonas aeruginosa [7]): inactive; diameter of the inhibition zone (DIZ) (Salmonella typhi [8]): inactive; diameter of the inhibition zone (DIZ) (Salmonella typhi [9]): inactive; inhibition zone (IZ) (Aspergillus flavus [10]): inactive; inhibition zone (IZ) (Aspergillus flavus [11]): inactive; inhibition zone (IZ) [12]: inactive; inhibition zone (IZ) (Candida albicans [14]): inactive; inhibition zone (IZ) (Candida albicans [15]): inactive
COc1ccc(-c2nc3sc(-c4ccc(C)cc4)nn3c2-c2nc3ccccc3[nH]2)cc1 | 12.5 (≈ 28.6 µM) | – | – | – | – | – | – | – | – | – | – | – | – | – | 21.6 | inactive | inactive | inactive | inactive | inactive | diameter of the inhibition zone (DIZ) (Pseudomonas aeruginosa [6]): inactive; diameter of the inhibition zone (DIZ) (Pseudomonas aeruginosa [7]): inactive; diameter of the inhibition zone (DIZ) (Salmonella typhi [8]): inactive; diameter of the inhibition zone (DIZ) (Salmonella typhi [9]): inactive; inhibition zone (IZ) (Aspergillus flavus [10]): inactive; inhibition zone (IZ) (Aspergillus flavus [11]): inactive; inhibition zone (IZ) [12]: inactive; inhibition zone (IZ) (Candida albicans [14]): inactive; inhibition zone (IZ) (Candida albicans [15]): inactive
Cc1ccc(-c2nn3c(-c4nc5cc([N+](=O)[O-])ccc5[nH]4)c(-c4ccc(Cl)cc4)nc3s2)cc1 | 12.5 (≈ 25.7 µM) | – | – | – | – | – | – | – | – | – | – | – | – | – | 21.8 | inactive | inactive | inactive | inactive | inactive | diameter of the inhibition zone (DIZ) (Pseudomonas aeruginosa [6]): inactive; diameter of the inhibition zone (DIZ) (Pseudomonas aeruginosa [7]): inactive; diameter of the inhibition zone (DIZ) (Salmonella typhi [8]): inactive; diameter of the inhibition zone (DIZ) (Salmonella typhi [9]): inactive; inhibition zone (IZ) (Aspergillus flavus [10]): inactive; inhibition zone (IZ) (Aspergillus flavus [11]): inactive; inhibition zone (IZ) [12]: inactive; inhibition zone (IZ) (Candida albicans [14]): inactive; inhibition zone (IZ) (Candida albicans [15]): inactive
